ChEMBL document CHEMBL3817734, “Structure-activity relationships of vanillic acid ester analogs in inhibitory effect of antigen-mediated degranulation in rat basophilic leukemia RBL-2H3 cells” (Bioorg Med Chem Lett, 2016)
Values belong to the compound of their own block, whether it stands above or below them. Calls of active or inactive are those of the source. The calls are words filed in the database; no cut-off is given here.

Tests used:
RBL-2H3 [1] = experiment: Anti-allergic activity in RBL2H3 cells assessed as inhibition of anti-DNP-IgE-induced degranulation at 30 to 300 uM incubated for 20 mins followed by DNP-labeled human serum albumin addition measured after 1 hr by beta-hexosaminidase release assay; type: functional, cell-based; conditions: Rattus norvegicus
Method in brief: (§1)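 DNP-IgE-sensitized RBL-2H3 cells were pretreated with test samples for 20 min, with 75 μM oxatomide as positive control, then stimulated with DNP-HSA for 1 h. Degranulation was read as β-hexosaminidase release. Compounds were dissolved in culture medium containing cyclodextrin (CD). Data are the mean of three independent cultures ± SD, compared with control by Dunnett's test.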

[2] = Cytotoxicity in RBL2H3 cells; type: cell-based; conditions: rat, rbl-2h3
[3] = Increase in anti-DNP-IgE-induced degranulation in RBL2H3 cells incubated for 20 mins followed by DNP-labeled human serum albumin addition measured after 1 hr by beta-hexosaminidase release assay; type: cell-based; conditions: rat, rbl-2h3, 1 h; method in brief: as §1
RBL-2H3 [4] = experiment: Anti-allergic activity in RBL2H3 cells assessed as inhibition of anti-DNP-IgE-induced degranulation incubated for 20 mins followed by DNP-labeled human serum albumin addition measured after 1 hr by beta-hexosaminidase release assay; type: functional, cell-based; conditions: Rattus norvegicus; method in brief: as §1
[5] = Drug metabolism in RBL2H3 cells assessed as vanillin and vanillic acid formation; type: ADME, cell-based; conditions: rat, rbl-2h3
RBL-2H3 [6] = experiment: Anti-allergic activity in RBL2H3 cells assessed as inhibition of anti-DNP-IgE-induced degranulation at 1000 uM incubated for 20 mins followed by DNP-labeled human serum albumin addition measured after 1 hr by beta-hexosaminidase release assay; type: functional, cell-based; conditions: Rattus norvegicus; method in brief: as §1
RBL-2H3 [7] = experiment: Anti-allergic activity in RBL2H3 cells assessed as inhibition of anti-DNP-IgE-induced degranulation at 100 to 1000 uM incubated for 20 mins followed by DNP-labeled human serum albumin addition measured after 1 hr by beta-hexosaminidase release assay; type: functional, cell-based; conditions: Rattus norvegicus; method in brief: as §1
[8] = Drug level in RBL2H3 cells treated with butyl vanillate assessed as esterase-mediated compound formation; type: ADME, cell-based; conditions: rat, rbl-2h3
[9] = Drug level in RBL2H3 cells treated with ferulic acid; type: ADME, cell-based; conditions: rat, rbl-2h3
[10] = Drug metabolism in RBL2H3 cells assessed as esterase-mediated butanol formation; type: ADME, cell-based; conditions: rat, rbl-2h3
[11] = Drug metabolism in RBL2H3 cells assessed as esterase-mediated vanillic acid formation; type: ADME, cell-based; conditions: rat, rbl-2h3
[12] = Solubility of compound in water; type: physicochemical; conditions: buffer

SMILES: CCCCOC(=O)c1ccc(O)cc1
- inhibition (RBL-2H3 [1]): Active

SMILES: CCCCCCCCOC(=O)c1ccc(O)c(OC)c1
- Activity [2]: Toxic
- Activity [3]: Toxic

- IC50 (RBL-2H3 [4]): 294 µM
SMILES: CCCOC(=O)c1ccc(O)c(OC)c1

SMILES: CCCCOC(=O)c1ccc(OC)cc1
- inhibition (RBL-2H3 [1]): inactive

SMILES: CCOC(=O)CCc1ccc(O)c(OC)c1
- inhibition (RBL-2H3 [1]): inactive

- Drug metabolism [5]: metabolite_detected
SMILES: COc1cc(/C=C/C(=O)O)ccc1O [FERULATE]
- inhibition (RBL-2H3 [4]): Active

SMILES: CCCCOC(=O)c1cccc(OC)c1
- inhibition (RBL-2H3 [1]): inactive

- IC50 (RBL-2H3 [4]): 640 µM
SMILES: COC(=O)c1ccc(O)c(OC)c1 [METHYL VANILLATE]
- inhibition (RBL-2H3 [6]): Active

- Drug metabolism [8]: metabolite_detected
- Drug metabolism [9]: metabolite_detected
SMILES: COc1cc(C(=O)O)ccc1O [VANILLIC ACID]
- inhibition (RBL-2H3 [7]): inactive

SMILES: CCCOC(=O)Cc1ccc(O)c(OC)c1
- inhibition (RBL-2H3 [1]): inactive

SMILES: CCCCOC(=O)c1ccc(OC)c(O)c1
- inhibition (RBL-2H3 [1]): Active

SMILES: CCCCOC(=O)c1cccc(O)c1
- inhibition (RBL-2H3 [1]): Active

- Drug metabolism [9]: metabolite_detected
SMILES: COc1cc(C=O)ccc1O [VANILLIN]
- inhibition (RBL-2H3 [7]): inactive

- IC50 (RBL-2H3 [4]): 415 µM
SMILES: COc1cc(C(=O)OC(C)C)ccc1O

- Drug metabolism [10]: metabolite_detected
- Drug metabolism [11]: metabolite_detected
- solubility [12]: soluble
- IC50 (RBL-2H3 [4]): 198 µM
SMILES: CCCCOC(=O)c1ccc(O)c(OC)c1
- Activity [2]: Non-toxic

SMILES: CCCCOC(=O)c1ccccc1
- inhibition (RBL-2H3 [1]): inactive
